Data: ChEMBL document CHEMBL1140227, “Histone deacetylase inhibitors through click chemistry” (J Med Chem, 2008)

What was measured:
Type in all cases: functional
KM12 = assay: Growth inhibition of human KM12 cells at 10 uM relative to control; details: values are per cent of control
Outline: (§1)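 Single-dose preliminary screen in the NCI human cancer cell line panel, run by the NIH. Percent inhibition of cell line growth was calculated by comparison with untreated samples.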

SF-539 = assay: Growth inhibition of human SF539 cells at 10 uM relative to control; details: values are per cent of control; outline: as §1
A498 = assay: Growth inhibition of human A498 cells at 10 uM relative to control; details: values are per cent of control; outline: as §1
MDA-MB-468 = assay: Growth inhibition of human MDA-MB-468 cells at 10 uM relative to control; details: values are per cent of control; outline: as §1
MDA-MB-435 = assay: Growth inhibition of human MDA-MB-435 cells at 10 uM relative to control; details: values are per cent of control; outline: as §1
786-0 = assay: Growth inhibition of human 786-0 cells at 10 uM relative to control; details: values are per cent of control; outline: as §1
OVCAR-3 = assay: Growth inhibition of human OVCAR-3 cells at 10 uM relative to control; details: values are per cent of control; outline: as §1
HT-29 = assay: Growth inhibition of human HT-29 cells at 10 uM relative to control; details: values are per cent of control; outline: as §1
NCI-H226 = assay: Growth inhibition of human NCI-H226 cells at 10 uM relative to control; details: values are per cent of control; outline: as §1
NCI-H322M = assay: Growth inhibition of human NCI-H322M cells at 10 uM relative to control; details: values are per cent of control; outline: as §1
UO-31 = assay: Growth inhibition of human UO31 cells at 10 uM relative to control; details: values are per cent of control
Outline: (§2)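 Single-dose NCI human tumour cell line screen, run by the NIH. Percent inhibition of cell line growth was calculated by comparison with untreated samples.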

SW-620 = assay: Growth inhibition of human SW620 cells at 10 uM relative to control; details: values are per cent of control; outline: as §2
SK-OV-3 = assay: Growth inhibition of human SKOV3 cells at 10 uM relative to control; details: values are per cent of control; outline: as §1
UACC-257 = assay: Growth inhibition of human UACC257 cells at 10 uM relative to control; details: values are per cent of control; outline: as §2
OVCAR-8 = assay: Growth inhibition of human OVCAR8 cells at 10 uM relative to control; details: values are per cent of control; outline: as §1
SK-MEL-5 = assay: Growth inhibition of human SK-MEL-5 cells at 10 uM relative to control; details: values are per cent of control; outline: as §1
NCI-H460 = assay: Growth inhibition of human NCI-H460 cells at 10 uM relative to control; details: values are per cent of control; outline: as §1
EKVX = assay: Growth inhibition of human EKVX cells at 10 uM relative to control; details: values are per cent of control; outline: as §1
SF-268 = assay: Growth inhibition of human SF268 cells at 10 uM relative to control; details: values are per cent of control; outline: as §1
CCRF-CEM = assay: Growth inhibition of human CCRF-CEM cells at 10 uM relative to control; details: values are per cent of control; outline: as §1
SN12C = assay: Growth inhibition of human SN12C cells at 10 uM relative to control; details: values are per cent of control; outline: as §1
SK-MEL-2 = assay: Growth inhibition of human SK-MEL-2 cells at 10 uM relative to control; details: values are per cent of control; outline: as §1
[1] = Growth inhibition of human RPMI8266 cells at 10 uM relative to control; details: values are per cent of control; outline: as §1
IGROV-1 = assay: Growth inhibition of human IGROV1 cells at 10 uM relative to control; details: values are per cent of control; outline: as §1
HCT-15 = assay: Growth inhibition of human HCT15 cells at 10 uM relative to control; details: values are per cent of control; outline: as §1
SNB-75 = assay: Growth inhibition of human SNB75 cells at 10 uM relative to control; details: values are per cent of control; outline: as §2
HCT-116 = assay: Growth inhibition of human HCT116 cells at 10 uM relative to control; details: values are per cent of control; outline: as §1
SNB-19 = assay: Growth inhibition of human SNB19 cells at 10 uM relative to control; details: values are per cent of control; outline: as §1
CAKI-1 = assay: Growth inhibition of human Caki1 cells at 10 uM relative to control; details: values are per cent of control; outline: as §1
LOX IMVI = assay: Growth inhibition of human LOXIMVI cells at 10 uM relative to control; details: values are per cent of control; outline: as §1
cells [2] = details: Homo sapiens, Cancer cell lines
Leukemia cell = assay: cells; details: Homo sapiens
cells [3] = details: Homo sapiens, Cancer cell lines; remark: listed apart in the source
HOP-62 = assay: Growth inhibition of human HOP62 cells at 10 uM relative to control; details: values are per cent of control; outline: as §1
M14 = assay: Growth inhibition of human M14 cells at 10 uM relative to control; details: values are per cent of control; outline: as §1
ACHN = assay: Growth inhibition of human ACHN cells at 10 uM relative to control; details: values are per cent of control; outline: as §1
NCI-H23 = assay: Growth inhibition of human NCI-H23 cells at 10 uM relative to control; details: values are per cent of control; outline: as §1
A549 = assay: Growth inhibition of human A549 cells at 10 uM relative to control; details: values are per cent of control; outline: as §1
COLO 205 = assay: Growth inhibition of human COLO205 cells at 10 uM relative to control; details: values are per cent of control; outline: as §1
SK-MEL-28 = assay: Growth inhibition of human SK-MEL-28 cells at 10 uM relative to control; details: values are per cent of control; outline: as §1
Malme-3M = assay: Growth inhibition of human MALME-3M cells at 10 uM relative to control; details: values are per cent of control; outline: as §1
OVCAR-5 = assay: Growth inhibition of human OVCAR5 cells at 10 uM relative to control; details: values are per cent of control; outline: as §1
BT-549 = assay: Growth inhibition of human BT549 cells at 10 uM relative to control; details: values are per cent of control; outline: as §1
T47D = assay: Growth inhibition of human T47D cells at 10 uM relative to control; details: values are per cent of control; outline: as §2
TK-10 = assay: Growth inhibition of human TK10 cells at 10 uM relative to control; details: values are per cent of control; outline: as §2
Melanoma cell = assay: cells; details: Homo sapiens
NCI/ADR-RES = assay: Growth inhibition of human NCI/ADR-RES cells at 10 uM relative to control; details: values are per cent of control; outline: as §1
U-251 = assay: Growth inhibition of human U251 cells at 10 uM relative to control; details: values are per cent of control; outline: as §2
MDA-MB-231 = assay: Growth inhibition of human MDA-MB-231 cells at 10 uM relative to control; details: values are per cent of control; outline: as §1
MCF7 = assay: Growth inhibition of human MCF7 cells at 10 uM relative to control; details: values are per cent of control; outline: as §1
MOLT-4 = assay: Growth inhibition of human MOLT4 cells at 10 uM relative to control; details: values are per cent of control; outline: as §1
K562 = assay: Growth inhibition of human K562 cells at 10 uM relative to control; details: values are per cent of control; outline: as §1
NCI-H522 = assay: Growth inhibition of human NCI-H522 cells at 10 uM relative to control; details: values are per cent of control; outline: as §1
PC-3 = assay: Growth inhibition of human PC3 cells at 10 uM relative to control; details: values are per cent of control; outline: as §1
cells [4] = details: Homo sapiens, Cancer cell lines; remark: listed apart in the source
HOP-92 = assay: Growth inhibition of human HOP92 cells at 10 uM relative to control; details: values are per cent of control; outline: as §1
cells [5] = details: Homo sapiens, Cancer cell lines; remark: listed apart in the source
HCC 2998 = assay: Growth inhibition of human HCC2998 cells at 10 uM relative to control; details: values are per cent of control; outline: as §1
UACC-62 = assay: Growth inhibition of human UACC62 cells at 10 uM relative to control; details: values are per cent of control; outline: as §2
HL-60(TB) = assay: Growth inhibition of human HL-60(TB) cells at 10 uM relative to control; details: read-out: INH
Outline: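 Single-dose cell line screen run by the NCI (NIH) in its human cancer cell line panel, which includes the leukemia line HL-60(TB). Percent growth inhibition was calculated by comparison with untreated samples.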

cells [6] = details: Homo sapiens, Cancer cell lines; remark: listed apart in the source
OVCAR-4 = assay: Growth inhibition of human OVCAR4 cells at 10 uM relative to control; details: values are per cent of control; outline: as §1
DU-145 = assay: Growth inhibition of human DU145 cells at 10 uM relative to control; details: values are per cent of control; outline: as §1
SF-295 = assay: Growth inhibition of human SF295 cells at 10 uM relative to control; details: values are per cent of control; outline: as §1

SMILES: O=C(/C=C/c1cn(CCc2ccccc2)nn1)NO
- growth, % of control at 10 µM (KM12): 67.8%
- growth, % of control at 10 µM (SF-539): 72.8%
- growth, % of control at 10 µM (A498): 52.4%
- growth, % of control at 10 µM (MDA-MB-468): 56%
- growth, % of control at 10 µM (MDA-MB-435): 21.9%
- growth, % of control at 10 µM (786-0): 26.3%
- growth, % of control at 10 µM (OVCAR-3): 61.3%
- growth, % of control at 10 µM (HT-29): 56.9%
- growth, % of control at 10 µM (NCI-H226): 76.5%
- growth, % of control at 10 µM (NCI-H322M): 66%
- growth, % of control at 10 µM (UO-31): 37.4%
- growth, % of control at 10 µM (SW-620): 31.1%
- growth, % of control at 10 µM (SK-OV-3): 57%
- growth, % of control at 10 µM (UACC-257): 19.5%
- growth, % of control at 10 µM (OVCAR-8): 26.5%
- growth, % of control at 10 µM (SK-MEL-5): 35.5%
- growth, % of control at 10 µM (NCI-H460): 62.5%
- growth, % of control at 10 µM (EKVX): 44.6%
- growth, % of control at 10 µM (SF-268): 57.2%
- growth, % of control at 10 µM (CCRF-CEM): 7.44%
- growth, % of control at 10 µM (SN12C): 64.8%
- growth, % of control at 10 µM (SK-MEL-2): 45.8%
- growth, % of control at 10 µM [1]: 1.76%
- growth, % of control at 10 µM (IGROV-1): 44.6%
- growth, % of control at 10 µM (HCT-15): 75.8%
- growth, % of control at 10 µM (SNB-75): 35.1%
- growth, % of control at 10 µM (HCT-116): 5.49%
- growth, % of control at 10 µM (SNB-19): 90%
- growth, % of control at 10 µM (CAKI-1): 52.9%
- growth, % of control at 10 µM (LOX IMVI): 44.9%
- inhibition at 10 µM (cells [2]): 48%
- inhibition at 10 µM (Leukemia cell): 7%
- growth percent at 10 µM (cells [3]): 46%
- growth, % of control at 10 µM (HOP-62): 13.3%
- growth, % of control at 10 µM (M14): 44.7%
- growth, % of control at 10 µM (ACHN): 29.3%
- growth, % of control at 10 µM (NCI-H23): 68.4%
- growth, % of control at 10 µM (A549): 54.2%
- growth, % of control at 10 µM (COLO 205): 53.9%
- growth, % of control at 10 µM (SK-MEL-28): 42.6%
- growth, % of control at 10 µM (Malme-3M): 15.9%
- growth, % of control at 10 µM (OVCAR-5): 23.5%
- growth, % of control at 10 µM (BT-549): 78%
- growth, % of control at 10 µM (T47D): 32.8%
- growth, % of control at 10 µM (TK-10): 57.7%
- inhibition at 10 µM (Melanoma cell): 33%
- growth, % of control at 10 µM (NCI/ADR-RES): -13.7%
- growth, % of control at 10 µM (U-251): 40.7%
- growth, % of control at 10 µM (MDA-MB-231): 60.3%
- growth, % of control at 10 µM (MCF7): 63.7%
- growth, % of control at 10 µM (MOLT-4): 3.77%
- growth, % of control at 10 µM (K562): 30.5%
- growth, % of control at 10 µM (NCI-H522): 27.7%
- growth, % of control at 10 µM (PC-3): 37.2%
- growth percent at 10 µM (cells [4]): 40%
- growth, % of control at 10 µM (HOP-92): -9.64%
- inhibition at 10 µM (cells [5]): 45%
- growth, % of control at 10 µM (HCC 2998): 69.2%
- growth, % of control at 10 µM (UACC-62): 18.1%
- growth, % of control at 10 µM (HL-60(TB)): -10.7%
- inhibition at 10 µM (cells [6]): 58%
- growth, % of control at 10 µM (OVCAR-4): 77.5%
- growth, % of control at 10 µM (DU-145): 35.5%
- growth, % of control at 10 µM (SF-295): 51.8%
